# Source: PubChem (several laboratories)
# Hits are enriched below; roughly 4.2% of the tested compounds scored in any of these assays.
# SENP1 inh – inhibitors of human SENP1 SUMO protease catalytic domain; recombinant SENP1 catalytic domain, CyPet-SUMO1-YPet FRET cleavage; inhibition, % at 10 µM; 360,000 compounds, 0.21% hits; Q9P0U3; AID 624204;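 active = inhibition at least 30% at 10 µM, raw YFP signal under a set limit, fluorescence ratio 0.5 to 1.5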;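 note: 0% = enzyme with DMSO and 100% = no enzyme wells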
#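 Assay system – human recombinant His6-tagged SENP1 catalytic domain enzyme · Input – SENP1 enzyme, 20 pM final · Buffer or medium – Tris pH 8 buffer plus EDTA, NaCl, BME, BSA, NP40, catalase · Schedule – 50 min reaction at room temperature · Technique – FRET read of cyan and yellow fluorescence · Control set – no-enzyme wells low, DMSO-plus-enzyme wells high control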
# FXN GAA850 act – activators of GAA850 frataxin (FXN) promoter. HEK293 lucGAA850 FXN promoter luciferase reporter, 24 h; percent of 10 µM SAHA response. activation, % at 6 µM. 360,000 compounds, 0.56% hits;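 active = activation above the average of all compounds screened plus 3 SD, cutoff fixed separately per campaign, cut at about 7.5% in these data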;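 note: 0% = DMSO wells and 100% = 10 µM SAHA wells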
# AHR act – activators of human aryl hydrocarbon receptor | activation, % at 5 µM | AHR-responsive luciferase reporter cells, luminescence | 320,000 compounds, 2.5% hits | P35869 | AID 2796; in the data active = activation above about 47%;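 note: 0% = vehicle wells and 100% = reference agonist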
# Fh CTSL1 inh – blocks F. hepatica cathepsin L1 in PFM18AAP counter-screen; recombinant F. hepatica cathepsin L1, Z-Leu-Arg-MCA fluorescence; 300,000 compounds, 0.49% hits; AID 1906; inhibition, % at 5.96 µM;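 active = inhibition above the mean of all tested compounds plus 3 SD, set per screening campaign, cut at about 17% in these data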;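 note: 0% = plate median of test compound wells and 100% = 1 µM Z-Phe-Ala-diazomethylketone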
# HDAC3 inh – inhibitors of human histone deacetylase 3 | O15379 | recombinant HDAC3, fluorogenic peptide/trypsin coupled, fluorescence | inhibition, % at 8.3 µM | 320,000 compounds, 0.15% hits; in the data active = inhibition above about 26%, passing the limit was not always enough; inconclusive = no clear call, values can overlap the other calls
# Target sequence (O15379 whole entry, looked up): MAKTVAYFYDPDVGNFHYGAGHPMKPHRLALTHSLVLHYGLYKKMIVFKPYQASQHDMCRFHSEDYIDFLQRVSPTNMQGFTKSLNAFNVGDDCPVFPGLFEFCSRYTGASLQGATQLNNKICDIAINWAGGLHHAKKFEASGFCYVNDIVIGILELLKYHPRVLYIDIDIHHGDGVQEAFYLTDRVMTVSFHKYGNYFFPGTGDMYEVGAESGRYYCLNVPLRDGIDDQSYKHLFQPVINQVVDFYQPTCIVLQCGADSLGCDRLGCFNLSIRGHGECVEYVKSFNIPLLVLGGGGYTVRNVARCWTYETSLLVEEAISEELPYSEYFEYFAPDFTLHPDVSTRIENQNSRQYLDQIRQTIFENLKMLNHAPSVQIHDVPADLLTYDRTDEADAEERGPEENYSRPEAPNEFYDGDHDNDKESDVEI
# PfM18AAP inh – PfM18AAP enzyme inhibition; 290,000 compounds, 1.2% hits; recombinant PfM18AAP, H-Glu-NHMec fluorogenic cleavage; inhibition, % at 7.35 µM;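 active = inhibition above the campaign mean inhibition over all tested compounds plus 3 SD, cut at about 28% in these data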;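 note: 0% = plate median of test compound wells and 100% = 2 mM ZnCl2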
# * = called active by the depositor; ? = inconclusive; · = not tested or not shown.
SMILES,SENP1 inh,FXN GAA850 act,AHR act,Fh CTSL1 inh,HDAC3 inh,PfM18AAP inh
COc1ccc(OC)c(/C=C/C(=O)OCC(=O)Nc2nnc(-c3ccccc3)o2)c1,-32,-2,2,·,-31,·
CC(=O)N(C(C)=O)c1nc(-c2ccccc2)cn1/N=C/c1cccc([N+](=O)[O-])c1,1,-1,49*,2,0,-10
CCOC(=O)N1CCN(C(=O)c2ccc3c(c2)sc2nc(-c4ccc(OC)cc4)cn23)CC1,1,-3,-3,1,-4,9
OC(Cc1ccnc2ccccc12)C(Cl)(Cl)Cl (stereo unspecified),1,0,·,·,·,·
CCC(=O)Nc1ccc(C(=O)CSc2nc3ccccc3cc2CC)cc1,-9,1,51*,0,8,-12
Cc1cccc(NC(=O)c2nc[nH]c2C(=O)N[C@H](C)CO)c1,0,2,·,·,·,·
COC(=O)CN(c1ccccc1)S(=O)(=O)c1ccccc1,3,-1,-1,-2,2,1
Cn1c(=O)c2cc(NC(=S)NC3CC3)ccc2n1Cc1cccc(C(F)(F)F)c1,-2,2,·,·,·,·
O=C(NCc1ccccc1Cl)c1cc(=O)[nH]c2ccccc12,-11,0,0,1,-4,0
O=C(Nc1ccc(C(F)(F)F)cc1)c1csc(-c2ccncc2)n1,-1,3,66*,-1,12,-12
Cc1cc2nc(-c3ccc(SCC(=O)Nc4nccs4)nc3)[nH]c2cc1C,-3,1,·,·,·,0
O=C(Nc1ccccc1)c1ccccc1NC(=O)c1ccccc1C(=O)O,2,3,-1,1,-6,·
CCCCCCNC(=O)O[C@H]1C[C@H](C(=O)OC)[C@H](C(=O)OC)C2CN(S(=O)(=O)c3ccc(C)cc3)C[C@@]21O (stereo partly specified),2,-4,·,·,·,·
CC(C)CCN1C(=O)c2cccc3c(N)ccc(c23)C1=O,-34,7,65*,3,0,·
CC(C)(C)c1ccccc1NC(=O)c1cc(-c2ccncc2)nc2ccccc12,1,-2,52*,·,11,·
Cc1cccc(/C=N/NC(=O)c2c(-c3ccccc3)noc2C)c1O,-3,-4,2,1,0,29*
CCOC(=O)C1=C(C)NC(=O)NC1c1ccc(-c2ccc(F)cc2)o1 (stereo unspecified),-37,3,1,0,16,-4
CC(C)c1ccc2oc(-c3cc(N)ccc3O)nc2c1,19,-5,70*,4,-7,15
Cc1cc(=O)c2ccccc2n1Cc1ccccc1,0,0,57*,1,-12,4
COc1ccc(CNC(=O)Nc2nnc([C@@H]3C[C@H](O)[C@@H](CO)O3)s2)cc1,0,0,·,·,·,·
Cc1cc(/C=C2/NC(=O)N(Cc3ccccc3F)C2=O)c(C)n1C(C)C,-32,2,114*,2,5,-6
CCN1CCN(CCC(=O)Nc2ccc(Br)cc2)CC1,-3,1,0,-3,·,-2
CS(=O)(=O)c1ccc(C(=O)Nc2ccc(N3CCCCC3)cc2)c(Cl)c1,4,0,-6,1,-2,1
CCc1cc2c(=O)oc(-c3ccccc3F)nc2s1,-2,1,0,3,69*,10
CCN(CC)S(=O)(=O)c1cccc(C(=O)Nc2nc3cc4c(cc3s2)OCCO4)c1,-2,0,-1,4,15,5
SMILES,SENP1 inh,FXN GAA850 act,AHR act,Fh CTSL1 inh,HDAC3 inh,PfM18AAP inh
COc1cc(-c2ccccc2)nc2ccccc12,2,0,48*,1,-32,-1
COc1ccc(-c2nc(SCC(=O)Nc3nccs3)c(-c3ccc(Cl)cc3)[nH]2)cc1,-2,-7,72*,4,1,4
Cc1ccccc1NC(=O)Nc1ccccn1,2,2,26,-7,2,2
COc1ccc(-c2nc3ccccc3o2)cc1NC(=O)c1ccc(Br)o1,2,1,77*,2,-4,5
CC(N=C1NS(=O)(=O)c2ccccc21)C(=O)OCC(=O)N(C)C1CCS(=O)(=O)C1 (stereo unspecified),-1,0,2,·,13,·
Cc1ccc(C)c(CSc2nc3[nH]ncc3c(=O)[nH]2)c1,3,-3,48*,0,0,8
Cc1[nH]c2ccccc2c1C(=O)CSc1ccccn1,2,3,53*,-4,0,11
Cc1ccnc(NC(=O)c2cnc(Cl)c(Cl)c2)c1,-1,2,58*,-3,4,6
